Shown are actives, neighbours in structure and some others; about 3.7% of the full set was active somewhere.
KCNK3 block: human KCNK3 channel inhibition, primary screen | CHO-KCNK3 thallium flux, FluxOR fluorescence; hits give low values | B-score at 10 µM | 0.84% of 340,000 active | AID 602410;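 active = B-score under library mean minus 4 SD, starting fluorescence ratio at most library mean plus 5 SD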;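 note: more negative B-score means stronger inhibition of thallium flux through KCNK3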
Target sequence (O14649 whole entry, looked up): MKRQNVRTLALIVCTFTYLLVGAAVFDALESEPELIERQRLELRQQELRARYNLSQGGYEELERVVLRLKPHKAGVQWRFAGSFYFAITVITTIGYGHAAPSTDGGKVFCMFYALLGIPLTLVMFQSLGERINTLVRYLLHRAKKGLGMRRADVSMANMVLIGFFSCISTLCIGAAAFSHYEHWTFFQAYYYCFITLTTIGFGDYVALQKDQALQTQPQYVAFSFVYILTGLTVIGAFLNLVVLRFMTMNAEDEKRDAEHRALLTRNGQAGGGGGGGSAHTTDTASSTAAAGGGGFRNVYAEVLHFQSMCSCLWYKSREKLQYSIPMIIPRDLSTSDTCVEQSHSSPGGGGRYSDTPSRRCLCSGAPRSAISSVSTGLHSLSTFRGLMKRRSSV
hERG protect: shields human hERG channel from block by proarrhythmic agents; Q12809; CHO-hERG, FluxOR thallium flux, dofetilide IC70 present; activation (rescue from dofetilide block), less the hit threshold, % at 10 µM; 0.51% of 310,000 active;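 active = activation above the mean of controls blocked by dofetilide plus 5 SD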;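 note: thallium influx through hERG after potassium depolarization seen as dye fluorescence rise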
KCNQ1 block: inhibitors of human KCNQ1 potassium channel | P51787 | CHO-K1 KCNQ1, FluxOR thallium flux fluorescence; hits give high values | B-score at 10 µM | 1.3% of 310,000 active | AID 2642;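 active = compounds whose thallium flux B-score, printed positive for inhibition, exceeds three library SD while starting fluorescence stays within three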;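 note: channel opened by potassium depolarization with thallium stimulus after 20 min compound exposure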
KCNK9 inh: inhibitors of human KCNK9 two-pore domain potassium channel. Q9NPC2. HEK293 KCNK9, FluxOR thallium flux fluorescence; hits give low values. B-score at 10 µM. 1.2% of 310,000 active. AID 488922;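 active = ratio B-score over 3 SD below the library mean, with starting fluorescence within 5 SD of its mean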;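 note: negative B-score means less thallium flux so channel inhibition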
Kir21 block: inhibitors of mouse Kir2.1 inward-rectifier potassium channel; P35561; HEK293-Kir2.1, FluxOR thallium flux fluorescence; hits give low values; B-score at 10 µM; 0.85% of 310,000 active;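 active = fluorescence ratio B-score at or below minus 3 SD of library scores, with starting-brightness B-score within 2 SD, cut at about -4.2 in these data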;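 note: channel flux triggered by added potassium and thallium sulfate stimulus; B-score of peak minus minimum fluorescence over baseline after thallium stimulus; more negative B-score means stronger Kir2.1 block with less thallium influx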
KCNQ1 act: potentiators or activators of human KCNQ1 potassium channel; CHO-K1 KCNQ1, thallium flux FluxOR fluorescence; hits give high values; AID 2648; B-score at 10 µM; 0.35% of 310,000 active;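 active = fluorescence ratio B-score, a plate-corrected score, at least three library SD, with initial intensity B-score within 5 SD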
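Schedule – 37 °C overnight plating, 90-min dark dye load, 20-min compound pretreatment · System – stable KCNQ1 CHO-K1 line · Probe or stimulus – thallium- and potassium-containing depolarizing buffer · Measured by – kinetic FluxOR fluorescence, 10 s baseline plus 110 s post-stimulus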
KCNK9 block conf: human KCNK9 inhibitor confirmation | inhibition, % at 10 µM | 43% of 4,900 active | HEK293 KCNK9 cells, FluxOR thallium flux fluorescence | AID 492992 | shares compounds with KCNK9 inh;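 active = thallium signal inhibited by more than 5 SD of the compound-free buffer control wells, on both duplicate plates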
Kir21 sel: selectivity of KCNK9 modulators against mouse Kir2.1. shares compounds with KCNK9 inh. Kir2.1 cells, FluxOR thallium flux fluorescence. inhibition, % at 10 µM. 4% of 4,900 active. AID 492993;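 active = thallium signal drop more than 5 SD beyond the mean of the no-compound control wells, seen in both duplicate plates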;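 note: signal is fluorescence rise after thallium addition divided by baseline fluorescence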
HEK293 Tl ctr: second check of KCNK9 modulator effects in non-induced HEK293 cells; shares compounds with KCNK9 inh; FluxOR thallium flux; inhibition, % at 10 µM; 40% of 4,900 active;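 active = thallium signal drop beyond 5 SD of the untreated control mean, on both duplicate plates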
Hits are given with their value; 0 = inactive; - = not tested or not shown.

SMILES	KCNK3 block	hERG protect	KCNQ1 block	KCNK9 inh	Kir21 block	KCNQ1 act	KCNK9 block conf	Kir21 sel	HEK293 Tl ctr
O=C(NC(=S)Nc1ccc(Cl)cc1)c1cncc(Br)c1	0	0	0	0	0	0	-	-	-
Cc1cc(Cl)ccc1C(=O)C1CCCN(C(=O)c2ccc3ncccc3c2)C1 (stereo not drawn)	0	0	0	0	0	0	0	0	0
Cc1ccc(C(=O)NCCn2ccc3ccccc32)cc1[N+](=O)[O-]	0	0	0	0	0	0	0	0	0
O=C(CN1CCN(Cc2ccccc2)CC1)Nc1cccc(Cl)c1	0	0	0	0	0	0	-	-	-
O=[N+]([O-])c1ccccc1SN(Cc1ccccc1)c1ccccn1	0	0	0	-8.6	0	0	40%	0	44%
O=[N+]([O-])c1ccccc1-c1ccc(C(=S)N2CCN(c3ccccc3)CC2)o1	0	0	0	0	0	0	0	0	0
COc1ccc(C(=O)C2CCCN(C(=O)CCc3ccccn3)C2)c(C)c1 (stereo not drawn)	0	0	0	0	0	0	0	0	0
CCC(C)(C)NC(=O)CSc1nc(Cc2ccccc2)nc2ccccc12	0	0	0	0	0	0	-	-	-
Cc1noc(N)c1C(=O)Nc1ccccc1F	0	0	0	-9.47	0	0	0	0	0
O=C(Nc1ccc(CN2CCCCC2)cc1)c1cc(Br)ccc1Cl	0	0	0	-8.5	0	0	30%	0	37%
N#C/C(=C\c1c(Cl)cccc1Cl)c1nc2ccccc2[nH]1	0	0	0	-8.8	0	0	46%	0	0
Cc1cccc(/C=C/C(=O)c2cc(Br)ccc(=O)c2O)c1	0	0	0	0	0	25	0	0	0
O=C(NNC(=S)Nc1ccc(F)cc1)c1cccc([N+](=O)[O-])c1	0	0	0	0	0	0	-	-	-
COc1ccc(NC(=O)c2ccco2)c(OC)c1	0	0	0	0	0	0	-	-	-
O=C(c1cc(COc2cccc(C(F)(F)F)c2)on1)N1C[C@H]2CC[C@H]1C2	0	0	0	0	0	0	-	-	-
CCNC(=S)N(CCc1c(C)[nH]c2ccc(F)cc12)Cc1cccnc1	0	0	0	0	0	0	-	-	-
CC1(C)C(c2ccccc2)=NC(c2ccccc2)N1O (stereo not drawn)	0	0	0	0	0	0	-	-	-
O=C(CSc1n[nH]c(=O)n1C1CC1)c1c[nH]c2ccccc12	0	-	-	-	-	-	-	-	-
O=C(Nc1cccc(Cl)c1N1CCCC1)c1ccco1	0	0	0	-9.93	0	0	0	0	29.0%
CCOC(=O)c1c(NC(=O)COC(=O)CCCOc2ccc(OC)cc2)sc(C(=O)N(C)C)c1C	0	-	-	-	-	-	-	-	-
COc1cc(Cl)cc2c1Sc1ccccc1/C2=C/CCN(C)C	0	0	0	0	-12.7	0	0	0	0
Cc1ccccc1CN(C)CC(=O)Nc1ccccc1-c1ccccc1	0	0	0	-10	-5.6	0	71%	55%	42%
CN(Cc1ccccc1)C(NC(=O)c1ccccc1)C(Cl)(Cl)Cl (stereo not drawn)	0	0	0	0	0	0	0	0	41%
CCN(CC)CCNC(C(=O)Nc1ccc([N+](=O)[O-])cc1Br)c1ccccc1 (stereo not drawn)	0	0	0	0	0	0	-	-	-
COc1ccc(NC(=O)CN(C)C(=O)c2ccccc2Sc2ncnc3sc(C)c(C)c23)cc1	0	0	0	0	0	0	-	-	-
COc1ccc(NC(=S)N(CCc2c(C)[nH]c3ccc(C)cc23)Cc2cccs2)cc1	0	0	0	-9.64	0	0	0	0	29.0%

From PubChem BioAssay
